In test [1] the target is T1, Δ^1–28 L-PGDS (Homo sapiens, UniProt P41222).
T1 sequence (P41222 29-190): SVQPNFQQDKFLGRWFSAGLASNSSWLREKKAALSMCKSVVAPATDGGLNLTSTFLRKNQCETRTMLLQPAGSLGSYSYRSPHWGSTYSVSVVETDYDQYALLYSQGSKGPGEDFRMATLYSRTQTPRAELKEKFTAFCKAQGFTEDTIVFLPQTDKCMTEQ
In words: Fluorescence displacement binding assay. The settings on record: for Binding to Δ^1–28 L-PGDS, DAUDA displacement: DAUDA probe.

In test [2] the target is T1, Δ^1–28 L-PGDS. As to the kind of experiment: Intrinsic tryptophan fluorescence quenching assay. Type of test: binding. The note with it: compound 20 μM, L-PGDS 1.5 μM, pH 8.0; mean ± SE. The procedure, abridged: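 Recombinant human Δ1–28 L-PGDS, delipidated on hydroxypropyl-beaded dextran (1 h, 37 °C), used at 1.5 μM in 5 mM Tris–HCl pH 8.0. Test compound (2 mM DMSO stock) added at 20 μM final; equilibrated 30 min at 25 °C. Tryptophan fluorescence read at ex/em 282/340 nm and corrected for nonspecific effects with N-acetyl-L-tryptophanamide (1.5 μM). Reported relative to vehicle; ≥3 independent assays.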

The target in test [3] is T1, Δ^1–28 L-PGDS. In words: Determination of fluorescent probe binding affinity.
For test [4], the target named is L-PGDS. The settings on record: known high-affinity L-PGDS ligand; ref Breustedt et al., 2006; cited from earlier work.
Where [5] appears, read: Ki, DAUDA (500 nM) displacement, L-PGDS 3 μM, pH 7.6, 25 °C, mean ± SE.
[6] abbreviates: DAUDA (500 nM) displacement, L-PGDS 3 μM, pH 7.6, 25 °C, mean ± SE.

By Ki is commonly meant the dissociation constant of the complex between target and ligand, obtained from inhibition or displacement. Read a low Ki as tighter binding. In general, Kd refers to the free concentration of one partner at which half of the binding sites on the other are occupied at equilibrium, for simple one-to-one binding.

“And” between values parts separate entries of the source, which are not always exact repeats. Equal values may be shown once.

Take `CCCCC/C=C\C/C=C\C/C=C\C/C=C\CCCC(=O)NCCO` [AEA, N-arachidonoylethanolamine]: the “Affinity for Δ^1–28 L-PGDS, ANS displacement” value in test [1] (ANS probe (500 nM)) is listed as “lack of affinity”. In addition, in test [1], the “Binding to Δ^1–28 L-PGDS, DAUDA displacement” value (“Binding to Δ^1–28 L-PGDS” below) is on record as “did not bind”. In test [1] (setting [5]), this compound yielded an inhibition constant Ki of more than 200 µM. For the same compound, in test [2], the “Quenching (%), fluorescence reduction relative to vehicle-treated Δ^1–28 L-PGDS” value was 3.1 ± 3.3%.
In test [1] (setting [5]), `CCCCC[C@H](O)/C=C/[C@H]1[C@H](O)CC(=O)[C@@H]1C/C=C\CCCC(=O)O` [PGE2, prostaglandin E2] had a Ki of 128 ± 16 µM. Besides, the “Quenching (%), fluorescence reduction relative to vehicle-treated Δ^1–28 L-PGDS” value in test [2] is given as 6.5 ± 1.5%.
As to `CCCCC/C=C\C/C=C\C/C=C\C/C=C\CCCC(=O)OC(CO)CO` [2-AG, 2-arachidonoylglycerol], the “Binding to Δ^1–28 L-PGDS” value in test [1] is on record as “did not bind”. In test [1] (setting [5]), the Ki was more than 200 µM. The “Quenching (%), fluorescence reduction relative to vehicle-treated Δ^1–28 L-PGDS” value in test [2] is −0.8 ± 3.0%.
As to `O=S(=O)(O)c1cccc2cccc(Nc3ccccc3)c12` [ANS, 1-anilinonaphthalene-8-sulfonic acid], the Kd in test [3] was 3400 ± 800 nM.
In test [1] (setting [6]), `CCCCC[C@H](O)/C=C/[C@@H]1[C@@H](C/C=C\CCCC(=O)NCCO)[C@@H](O)C[C@H]1O` [Prostamide F2α] gave a Ki of more than 200 µM. Further, the “Binding to Δ^1–28 L-PGDS” value in test [1] is listed as “not found to bind with any appreciable affinity”. Moreover, the “Quenching (%), fluorescence reduction relative to vehicle-treated Δ^1–28 L-PGDS” value in test [2] came to 0.1 ± 2.6%.
Turning to `CCCCCCC(C)(C)c1cc(O)c2c(c1)OC(C)(C)[C@@H]1CC=C(C(=O)O)C[C@@H]21` [AJA, ajulemic acid], in test [1] (setting [5]), the Ki was 2.2 µM and 2.3 µM. For the same compound, the “Quenching (%), fluorescence reduction relative to vehicle-treated Δ^1–28 L-PGDS” value in test [2] was 21.9 ± 2.9%.
On to `CCCCCc1cc(O)c2c(c1)OC(C)(C)[C@@H]1CCC(C)=C[C@@H]21` [THC, Δ^9-tetrahydrocannabinol], for which, in test [1] (setting [6]), the Ki was 175 ± 26 µM. Also, the “Quenching (%), fluorescence reduction relative to vehicle-treated Δ^1–28 L-PGDS” value in test [2] came to 14.0 ± 2.2%.
In test [1] (setting [5]), `CCCCCC/C=C\CCCCCCCC(=O)O` [PLA, palmitoleic acid] had a Ki of 3.7 ± 0.5 µM. In test [2], the “Quenching (%), fluorescence reduction relative to vehicle-treated Δ^1–28 L-PGDS” value was 11.9 ± 2.3%.
Turning to `CN(C)c1cccc2c(S(=O)(=O)NCCCCCCCCCCC(=O)O)cccc12` [DAUDA, 11-(dansylamino)undecanoic acid], the Kd in test [3] stood at 960 ± 80 nM.
Compound `CCCCC[C@H](O)/C=C/[C@@H]1[C@@H](C/C=C\CCCC(=O)O)[C@@H](O)C[C@H]1O` [PGF2α, prostaglandin F2α] yielded a Ki in test [1] (setting [5]) of 81 ± 9 µM. The “Quenching (%), fluorescence reduction relative to vehicle-treated Δ^1–28 L-PGDS” value in test [2] is 2.7 ± 1.7%.
With `CCCCCCCC/C=C\CCCCCCCC(N)=O` [Oleamide], the Ki in test [1] (setting [5]) is more than 200 µM. Moreover, the “Quenching (%), fluorescence reduction relative to vehicle-treated Δ^1–28 L-PGDS” value in test [2] was found to be 3.6 ± 2.0%.
As to `O=C(O)C1[C@H](c2ccccc2)C(C(=O)Oc2cccc3ccccc23)[C@H]1c1ccccc1` (some centres unmarked) [SBFI-26], the affinity in test [1] (setting [6]), expressed as Ki, was 3 ± 0.5 µM. Also, the “Quenching (%), fluorescence reduction relative to vehicle-treated Δ^1–28 L-PGDS” value in test [2] came to 33.3 ± 2.2%.
As for `CCCCCCCC/C=C\CCCCCCCC(=O)NCCO` [OEA, oleoylethanolamide], the “Binding to Δ^1–28 L-PGDS” value in test [1] was “did not display any appreciable binding”. In test [1] (setting [5]), this compound gave a Ki of more than 200 µM. Moreover, in test [2], the “Quenching (%), fluorescence reduction relative to vehicle-treated Δ^1–28 L-PGDS” value is recorded as −0.9 ± 2.1%.
The matching figures for `CCCCCCCCCCCCCCCC(=O)NCCO` [PEA, palmitoylethanolamide]: “did not display any appreciable binding”, more than 200 µM and 1.3 ± 4.7%.
In the case of `CCCCCc1cc(O)c2c(c1)OC(C)(C)[C@@H]1CCC(C(=O)O)=C[C@@H]21` [THC-COOH, 11-nor-9-carboxy-Δ^9-tetrahydrocannabinol], the Ki in test [1] (setting [6]) and in test [1] (DAUDA displacement) was 7.8 ± 1.7 µM each time. Besides, the “Quenching (%), fluorescence reduction relative to vehicle-treated Δ^1–28 L-PGDS” value in test [2] is given as 15.6 ± 1.3%.
`CCCCCCC(CCCCCCCCCCC(=O)O)N(C)c1ccc([N+](=O)[O-])c2nonc12` (centres unmarked) [NBD-stearate, 12-N-methyl-(7-nitrobenz-2-oxa-1,3-diazo)aminostearic acid]: the “Binding of fluorescent probe” value in test [3] (L-PGDS 1 μM titrated with probe) is on record as “did not exhibit appreciable binding”.
As for `C=C(C)[C@@H]1CCC(C)=C[C@H]1c1c(O)cc(CCCCC)cc1O` [CBD, cannabidiol], the Ki in test [1] (setting [5]) was found to be 77.9 ± 3.9 µM. Besides, the “Quenching (%), fluorescence reduction relative to vehicle-treated Δ^1–28 L-PGDS” value in test [2] is reported as 7.2 ± 2.1%.
Regarding “prostaglandin E2-glyceryl ester [PGE2-GE]”, in test [1] (setting [6]), affinity was put at a Ki of 11.2 ± 1.2 µM. In addition, the “Quenching (%), fluorescence reduction relative to vehicle-treated Δ^1–28 L-PGDS” value in test [2] is recorded as 15.1 ± 1.7%.
Consider `CCCCCCCC/C=C\CCCCCCCC(=O)O` [OLA, oleic acid], for which the Ki in test [1] (setting [5]) amounted to 1.8 ± 0.9 µM. Further, the “Quenching (%), fluorescence reduction relative to vehicle-treated Δ^1–28 L-PGDS” value in test [2] stood at 15.1 ± 3.7%.
As for `CC1=C(/C=C/C(C)=C/C=C/C(C)=C/C(=O)O)C(C)(C)CCC1` [all-trans retinoic acid], the “Quenching (%), fluorescence reduction relative to vehicle-treated Δ^1–28 L-PGDS” value in test [2] amounted to 71.1 ± 1.4%. The Kd in test [4] was 290 nM.
For the compound “11-hydroxy-Δ^9-tetrahydrocannabinol [11-OH-THC]”, the Ki in test [1] (setting [6]) and in test [1] (DAUDA displacement) was 61 ± 14 µM in each case. Further, the “Quenching (%), fluorescence reduction relative to vehicle-treated Δ^1–28 L-PGDS” value in test [2] was 9.7 ± 1.3%.

The values above are taken from publication PMC6643050 (Lipids, 2018).
